ChEMBL document CHEMBL1139243, “Synthesis and biological evaluation of a 2-aryl polyhydroxylated pyrrolidine alkaloid-based library” (Bioorg Med Chem, 2008)

Key:
[1] = Inhibition of Bacillus stearothermophilus alpha-glucosidase; set-up: species or system Geobacillus stearothermophilus
Summary of the method: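 Bacillus stearothermophilus α-glucosidase at 0.25–1 units per mL in 100 mM sodium phosphate, pH 6.8, room temperature. Substrate is p-nitrophenyl glycopyranoside at twice Km, with Km 1.5 mM from a Michaelis–Menten fit. Initial hydrolysis rates read at 405 nm. Compounds screened first at a single high concentration; active ones retested at lower concentrations for IC50.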

[2] = Inhibition of yeast alpha-glucosidase; set-up: species or system Saccharomyces cerevisiae
Summary of the method: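 Yeast α-glucosidase at 0.25–1 units per mL in 100 mM sodium phosphate, pH 6.8, room temperature. p-Nitrophenyl glycopyranoside substrate at twice Km, with Km 0.19 mM from a Michaelis–Menten fit. Initial velocities monitored at 405 nm. Compounds screened first at a single concentration; actives titrated lower to get IC50.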

[3] = Inhibition of Helix pomatia beta-mannosidase
Summary of the method: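 β-Mannosidase at 0.25–1 units per mL in 100 mM sodium citrate, pH 6.4, room temperature. p-Nitrophenyl glycopyranoside substrate at twice its Michaelis–Menten Km. Initial velocities read at 405 nm. Compounds screened first at a single concentration; those active titrated lower for IC50.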

[4] = Inhibition of almond beta-glucosidase; set-up: species or system Prunus dulcis
Summary of the method: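 β-Glucosidase at 0.25–1 units per mL in 100 mM sodium phosphate buffer, pH 6.8, room temperature. p-Nitrophenyl glycopyranoside substrate at twice its Michaelis–Menten Km. Initial hydrolysis rates read spectrophotometrically at 405 nm. Compounds screened first at one concentration; actives retested at lower levels for IC50.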

[5] = Inhibition of yeast alpha-glucosidase by Lineweaver-Burke double reciprocal plot; set-up: species or system Saccharomyces cerevisiae

OC[C@H]1N[C@H](c2ccc(O)cc2)[C@@H](O)[C@@H]1O [RADICAMINE B] gave an IC50 [1] of 10 µM, an IC50 [2] of 24 µM and an IC50 [3] of over 200 µM. The IC50 [4] was over 200 µM.

With COc1ccc([C@@H]2N[C@@H](CO)[C@H](O)[C@H]2O)cc1O [L-RADICAMINE A] the IC50 [1] was over 200 µM, the IC50 [2] was over 200 µM and the IC50 [3] was 113 µM. For the same molecule, the IC50 [4] was over 200 µM.

CCCCN1[C@H](CO)[C@@H](O)[C@H](O)[C@H]1c1ccc(OC)c(O)c1 gave an IC50 [1] of over 200 µM, an IC50 [2] of over 200 µM and an IC50 [3] of over 200 µM. It also gave an IC50 [4] of over 200 µM.

In the case of COc1ccc([C@@H]2[C@@H](O)[C@H](O)[C@@H](CO)N2C)cc1OC, the IC50 [1] is reported as 24 µM, the IC50 [2] is reported as 72 µM and the IC50 [3] is reported as over 200 µM. The IC50 [4] was over 200 µM.

Work on COc1ccc([C@H]2N[C@H](CO)[C@@H](O)[C@@H]2O)c(OC)c1 yielded an IC50 [1] of 8.4 µM, an IC50 [2] of 7.8 µM and an IC50 [3] of 172 µM. For the same molecule, the IC50 [4] was 96 µM.

COc1ccc([C@@H]2[C@@H](O)[C@H](O)[C@@H](CO)N2C)cc1O showed an IC50 [1] of over 200 µM, an IC50 [2] of 28 µM and an IC50 [3] of 184 µM. The IC50 [4] was over 200 µM.

Work on COc1ccc([C@@H]2[C@@H](O)[C@H](O)[C@@H](CO)N2C)cc1 yielded an IC50 [1] of 9.2 µM, an IC50 [2] of 38 µM and an IC50 [3] of 61 µM. The IC50 [4] was over 200 µM.

For COc1ccc(OC)c([C@@H]2[C@@H](O)[C@H](O)[C@@H](CO)N2C)c1, the IC50 [1] was over 200 µM, the IC50 [2] was over 200 µM and the IC50 [3] was over 200 µM. The IC50 [4] was over 200 µM.

COc1cccc([C@H]2N[C@H](CO)[C@@H](O)[C@@H]2O)c1 showed an IC50 [1] of 31 µM and an IC50 [2] of 2.4 µM.

COc1ccc([C@H]2N[C@H](CO)[C@@H](O)[C@@H]2O)cc1 showed an IC50 [1] of 8.8 µM, an IC50 [2] of 0.5 µM and an IC50 [3] of 21 µM. It also gave an IC50 [4] of 122 µM.

COc1ccc([C@@H]2N[C@@H](CO)[C@H](O)[C@H]2O)cc1 showed an IC50 [1] of over 200 µM, an IC50 [2] of 21 µM and an IC50 [3] of over 200 µM. For the same molecule, the IC50 [4] was over 200 µM.

COc1ccc(OC)c([C@H]2N[C@H](CO)[C@@H](O)[C@@H]2O)c1 gave an IC50 [1] of 4 µM, an IC50 [2] of 2.6 µM and an IC50 [3] of over 200 µM. It also gave an IC50 [4] of 169 µM.

COc1ccc([C@H]2[C@H](O)[C@@H](O)[C@H](CO)N2C)cc1 showed an IC50 [1] of over 200 µM, an IC50 [2] of over 200 µM and an IC50 [3] of over 200 µM. The IC50 [4] was over 200 µM.

Molecule COc1ccc([C@H]2N[C@H](CO)[C@@H](O)[C@@H]2O)cc1OC has an IC50 [1] of 1.8 µM, an IC50 [2] of 1.1 µM and an IC50 [3] of 52 µM. For the same molecule, the IC50 [4] was 34 µM and the Ki [5] was 0.7 µM.

OC[C@H]1N[C@H](c2ccccc2)[C@@H](O)[C@@H]1O showed an IC50 [1] of 36 µM, an IC50 [2] of 10 µM and an IC50 [3] of 93 µM. For the same molecule, the IC50 [4] was 197 µM.

COc1ccc([C@@H]2N[C@@H](CO)[C@H](O)[C@H]2O)cc1OC gave an IC50 [1] of over 200 µM, an IC50 [2] of 6 µM and an IC50 [3] of over 200 µM. The IC50 [4] was over 200 µM.

In the case of COc1ccc([C@@H]2[C@@H](O)[C@H](O)[C@@H](CO)N2C)c(OC)c1, the IC50 [1] is reported as over 200 µM, the IC50 [2] is reported as over 200 µM and the IC50 [3] is reported as 86 µM. It also gave an IC50 [4] of over 200 µM.

In the case of COc1ccc([C@H]2N[C@H](CO)[C@@H](O)[C@@H]2O)cc1O [RADICAMINE A], the IC50 [1] is reported as 12 µM, the IC50 [2] is reported as 4.2 µM and the IC50 [3] is reported as 66 µM. It also gave an IC50 [4] of over 200 µM.
